In the EternaBench riboswitch data:

System: MS2 coat protein
Experiment: apparent Kd, MS2 coat protein; higher = weaker binding; RNA-MaP array; FMN 200 µM where present
Outline: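 On Illumina sequencing-chip clusters, designs were transcribed by stalled E. coli RNA polymerase and titrated with SNAP-549-labelled MS2 coat protein (0.7 or 1.5 nM, doubling to 3 µM), without and then with constant ligand, in 100 mM Tris-HCl pH 7.5, 80 mM KCl, 4 mM MgCl2, BSA, DTT, yeast tRNA and Tween-20. Apparent Kd is the median of filtered per-cluster curve fits to green signal normalised to red-channel RNA signal and control-cluster median Fmax.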

[1] = designed as: OFF switch for flavin mononucleotide, no ligand
[2] = ligand present: flavin mononucleotide, designed as: OFF switch for flavin mononucleotide
[3] = designed as: ON switch for flavin mononucleotide, no ligand
[4] = ligand present: flavin mononucleotide, designed as: ON switch for flavin mononucleotide

UUAUUAGCAGGAUAUAUCCGGGAUCACAUGAGGAUCACCCAUGUGACCGCUUGAGAUCCUAUAGAAGGGCUUUAUU
apparent Kd [1]: 30.6 nM
apparent Kd [2]: 56.3 nM

GUAGCAUACCGAGGAUAUUCAGGGCGUGGAUAUACAUGAGGAUCACCCAUGUGGCGGAAGCCUAGGGAGAAGGCGGAAUGCUAC
apparent Kd [3]: 21.3 nM
apparent Kd [4]: 16.8 nM

CCUUUAAAGAUCCAAAAUUUCAACAUGAGGAUCACCCAUGUGCAGGAUAUCGUGCCAGUGAUGUACGAGAAGGGCAGACUCUGC
apparent Kd [1]: 119 nM
apparent Kd [2]: 149 nM

AGAUGGUAGAGAGGAUAUCAUGUGCUGACAUGAGGAUCACCCAUGUAGGGACGUCAGUCCAAUUAUGAGAAGGCUCUACCAUCU
apparent Kd [3]: 49.4 nM
apparent Kd [4]: 40.2 nM

GACUUGUAUGAGAAGGGACAUGGACUAGAUGUGACAUGAGGAUCACCCAUGUCAGGAUAUCAAGCGACCCGUAGCCGAUAGGCG
apparent Kd [1]: 10.5 nM
apparent Kd [2]: 46 nM

ACUGUUUGAUUCCUCUUAUACAUGAGGAUCACCCAUGUUAUCGAGGAUAUGCAUUAGAGUGUUUAGCAGAAGGCGAUGUAGUUG
apparent Kd [1]: 7.56 nM
apparent Kd [2]: 19.1 nM

GUUAAUUUCGAAGGAUAUGGAUACAUGAGGAUCACCCAUGUAUAAAAUGAGAUCUAUUAUAUGAUCCAGAAGGUCGUUUUUUAU
apparent Kd [1]: 36.5 nM
apparent Kd [2]: 69.6 nM

UAGUAUAACGAAGGAUAUGGAUACAUGAGGAUCACCCAUGUAUUUUUUGUGAUUUUAAAAUUGAUCCAGAAGGUCGUAUAAUUA
apparent Kd [1]: 23.6 nM
apparent Kd [2]: 28.2 nM

CGGAUGUGAGGAUAUACAUGAGGAUCACCCAUGUGAGCCAGCUAGCUGACUGGCUCAUGUAGAAGGCACGUCUG
apparent Kd [1]: 50.3 nM
apparent Kd [2]: 120 nM

UUGGAUGUUGAGGAUAUGCUGGUGUUUAUUAUAGCAGAAGGCGAUACAUGAGGAUCACCCAUGUUCAUGGCUUU
apparent Kd [1]: 12.8 nM
apparent Kd [2]: 15.2 nM

AAUCGGGAGCAGAAGGCAUGUCAUAAAACAUGAGGAUCACCCAUGUAGUUAAGGCGAAAGCCGCAUGAGGAUAUGCUCCCGUAA
apparent Kd [3]: 5.61 nM
apparent Kd [4]: 4.69 nM

CAGGUAGACUGAGGAUAUACAUUAAACAGCUAGUCUAUCUAGCUGGUCACAUGAGGAUCACCCAUGUAGAAGGCAGUCUGCCUG
apparent Kd [1]: 24.6 nM
apparent Kd [2]: 65.4 nM

UUAGAAUUGUUAGGAUAUUAAUUAUUGUAUAGUAUGAUCUACAUGAGGAUCACCCAUGUUAAAUAUAAGAAGGAACGUUAGAUU
apparent Kd [1]: 57.6 nM
apparent Kd [2]: 51.3 nM

GUAGUGUAUGUAGGAUAUGUGAACGAAACGUUCACAGAAGGACAUGAGGAUCACCCAUGUAUUACAGUCAGCAAUCUGACUGUU
apparent Kd [1]: 25.7 nM
apparent Kd [2]: 107 nM

UUUUAACAUGAGGAUCACCCAUGUCGUUCAAAUCAAGGAUAUCAGACGUGUACACACGCCUGAGAAGGUGAAGCUC
apparent Kd [3]: 51.1 nM
apparent Kd [4]: 132 nM

CUUUUGUGAGGAUAUUUGUAGUAAAUAAAUAAAAUUACUACUGAGAAGGCACAUGAGGAUCACCCAUGUUCCUC
apparent Kd [1]: 24.3 nM
apparent Kd [2]: 156 nM

GGCUACGUUUCGUAGCAGCUAGGUGAGGAUAUUCAAUUUUUCACAUGAGGAUCACCCAUGUAUGUGAAGAAGGCGCCUAGAAAC
apparent Kd [3]: 11.2 nM
apparent Kd [4]: 5.14 nM

CAGGUCUGAGGAUAUCCAUCUUCCUACAUGAGGAUCACCCAUGUUUCCCUCUGGGUUUUCGGAGAAGGCAGUUUUU
apparent Kd [1]: 263 nM
apparent Kd [2]: 226 nM

AGAACGUCAGGAUAUCGAACAACAAGUAAAUAGAGAAGAAGCGAGAAGGGACAUGAGGAUCACCCAUGUAAGAA
apparent Kd [1]: 57.6 nM
apparent Kd [2]: 45.3 nM

UUCGUGCAGCAUUGCUGUACGCGUACAUGAGGAUCACCCAUGUAGGAUAUGGUAGGCAAAGCUUACUAGAAGGAUAUAGUGAUC
apparent Kd [1]: 109 nM
apparent Kd [2]: 114 nM

ACAUGAGGAUCACCCAUGUGGAGUGAAGAAGGUGGUUACUUAAGACUCUUCCAUGUACUUAGGACUGAGGAUAUUCUAAUAUUU
apparent Kd [3]: 53.8 nM
apparent Kd [4]: 30.5 nM

GGAUUUUCUGAGGAUAUUGCAUCACCCGAUUUAUAAGAAGGCAGAACAUGAGGAUCACCCAUGUGGGUCUCCAG
apparent Kd [1]: 28.6 nM
apparent Kd [2]: 58 nM

UGUUGUAUUACAGGAUAUCUAUUAGUUUUUUUUAGAGAAGGGUAUUCACAUGAGGAUCACCCAUGUAUAUACGAGGAAGUUGUG
apparent Kd [3]: 50.2 nM
apparent Kd [4]: 51.7 nM

UGUUGUAUUACAGGAUAUCUAUUAGUUUGAUUUAGAGAAGGGUAUUCACAUGAGGAUCACCCAUGUAUAUACGAGGAAGUUGUG
apparent Kd [3]: 57.8 nM
apparent Kd [4]: 57.9 nM

AAGAAGUCAGGAUAUGCAUGGCGGGACUUGCGUCGUGGCGUGCAGAAGGGACAUGAGGAUCACCCAUGUGGAGA
apparent Kd [1]: 124 nM
apparent Kd [2]: 249 nM

UUGUACUAGGGAGGAUAUGGGAAGAUACAUGAGGAUCACCCAUGUUUAAGAAUGCCGAGAGGCAACUAGAAGGCCCUAGUACCU
apparent Kd [3]: 473 nM
apparent Kd [4]: 19.4 nM

AAUGUGUCAGGAUAUUGUUAGUUUAGUUGUUUGUAUUAGUUCGAGAAGGGACAUGAGGAUCACCCAUGUUGUUU
apparent Kd [1]: 30.2 nM
apparent Kd [2]: 30.6 nM

GCGGAAGGCACAGGAUAUCGUCCUUAGUUGGUACGAGAAGGGUGGCGCUGCCACAUGAGGAUCACCCAUGUGCCUUGACUAUAG
apparent Kd [3]: 245 nM
apparent Kd [4]: 1180 nM

GACUUGCGCACAGGAUAUCCACGGAGCGGACGUGGAGAAGGGUGACAUGAGGAUCACCCAUGUACGUAAGUCUGGAUCACUCCC
apparent Kd [3]: 108 nM
apparent Kd [4]: 33.1 nM

UGGUCAUCAUCAGGAUAUUAACAUGGGCUACAUUAAGAAGGGAUAGUGAGAUAGGAACUGAAACAUGAGGAUCACCCAUGUUGU
apparent Kd [3]: 96.9 nM
apparent Kd [4]: 44.2 nM

CAAUUUAUAACAGGAUAUAUAAUACAAUAGUUAAUAGAAGGGUUUAAUACAUGAGGAUCACCCAUGUCAUGUGUCAUAAUUACC
apparent Kd [1]: 34.8 nM
apparent Kd [2]: 30.5 nM

CCAAUGUAAGGAUAUGACAAUGGUAUCUUCGGAUACCAUUGUCAGAAGGUACAUGAGGAUCACCCAUGUACAAA
apparent Kd [1]: 14.3 nM
apparent Kd [2]: 16.6 nM

ACCUCACAUGAGGAUCACCCAUGUCAGGAUAUCUAUUAUUGCAGCGUUCCCGUCGCUGAGAGAAGGGACAUUAA
apparent Kd [1]: 14 nM
apparent Kd [2]: 16.8 nM

GGUGGACAUGAGGAUCACCCAUGUGAGGAUAUCGGCUGGCUACUCGCUGACGGCUGCUCGAGAAGGCGCAUUGU
apparent Kd [1]: 46.3 nM
apparent Kd [2]: 95.6 nM

GACAUGGUCUAGAAGGGCUAUCUAUUUAAGUACGAUUUAGAACAGCAUAGCAGGAUAUGGCUAACAUGAGGAUCACCCAUGUUC
apparent Kd [3]: 40.5 nM
apparent Kd [4]: 18.7 nM

UUACUAUAACAGAAGGCUAAAUAAUAUAUAAAUGGAGGAUAUGUUACAUGAGGAUCACCCAUGUUUCACCCACAUGAGGAUCAC
apparent Kd [1]: 13.7 nM
apparent Kd [2]: 42 nM

UUAAUUAAUUAAUUAUACAUGAGGAUCACCCAUGUAAGUGAUCAGGAUAUCAGCUCGAAUAGAGCUGAGAAGGGAUCCAUGUAA
apparent Kd [3]: 117 nM
apparent Kd [4]: 83 nM

GGACAUGUCGUUUACAUGAGGAUCACCCAUGUCGAUGGACAUGAGGAUAUCGAUACAAAUUGUAUCGAGAAGGCAUGCAUGUCC
apparent Kd [3]: 40.8 nM
apparent Kd [4]: 18.5 nM

AUCAGCUCGUCAGGAUAUACGUCACUGCGUCAGCAGUGUGGUAUGAUCACAUGAGGAUCACCCAUGUAGAAGGGACGAGCUGAU
apparent Kd [1]: 8.62 nM
apparent Kd [2]: 132 nM

UAUCAAUUUAUGGGUUUAGAUUAUGAGGAUAUCAUUUUUUUAUACAUGAGGAUCACCCAUGUUACUGAGAAGGCAUAAUUAAUA
apparent Kd [3]: 17.4 nM
apparent Kd [4]: 6.21 nM

UGUUGUAUUACAGGAUAUCUAUUGUUUUUGUUUAGAGAAGGGUAUUCACAUGAGGAUCACCCAUGUAUAUACGAGGAAGUUGUG
apparent Kd [3]: 62.8 nM
apparent Kd [4]: 72 nM

UAUAUAUAGUAAGGAUAUGUAUUAAUUUUAUCAACAGAAGGUACUGACAUGAGGAUCACCCAUGUUUUAGUGUGGGCAUGUAGA
apparent Kd [1]: 84 nM
apparent Kd [2]: 109 nM

UUACUAUUGGAGAAGGGUCGAUAAUAUAUAAUGGCAGGAUAUCCAACAUGAGGAUCACCCAUGUUUCACCCAUAUGAGGAUCAC
apparent Kd [1]: 54.2 nM
apparent Kd [2]: 24.1 nM

AACUCACAUGAGGAUCACCCAUGUGAGGAUAUAUUAUUAUGGCUGUUAUGCUGUAGUGGUAGAAGGCGCGUGAU
apparent Kd [1]: 33.2 nM
apparent Kd [2]: 28.7 nM

UAUAUGUCAGGAUAUUAGUUGUGGACGAAUAAGACUUCUGCUGAGAAGGGACAUGAGGAUCACCCAUGUUCCUC
apparent Kd [1]: 15.8 nM
apparent Kd [2]: 19.4 nM

GCUGGACGAGGAUAUACAUUCGUGCUUCGGCACGUAAGAUCACAUGAGGAUCACCCAUGUAGAAGGUGUCCAGC
apparent Kd [1]: 42.1 nM
apparent Kd [2]: 200 nM

ACAUAGUAAGGAUAUGCUGCUCGUCACUUGCGUGAUGAGUAGCAGAAGGUACAUGAGGAUCACCCAUGUAAAGA
apparent Kd [1]: 30.1 nM
apparent Kd [2]: 20.3 nM

AGCUGUGGCCGAGGAUAUCUAUCCAAAAUAACCGAAAUAUAAUCGGACAUGAGGAUCACCCAUGUAGAGAAGGCGGUCUCAGCA
apparent Kd [1]: 24.3 nM
apparent Kd [2]: 37 nM

UUAGAAUUGCAAGGAUAUCUUAUUUAGAUAGUAAGAGAAGGUGCUUUAUAGUUACAUGAGGAUCACCCAUGUAUUUCUUUUUAU
apparent Kd [3]: 23.1 nM
apparent Kd [4]: 19.7 nM

AGAAACUACGAGAAGGACAUGUGGUCCUUCAGUAACAUGAGGAUCACCCAUGUAGGAUAUCGUAGUUUCAGGAUCGUGAGAUCA
apparent Kd [1]: 150 nM
apparent Kd [2]: 19.1 nM

GUUUUUCCUCAUGUACAUGAGGAACAUGAGGAUCACCCAUGUAGAAGGAAUUUUUUUAAGUUUAGUUAGGAUAUACAUAUAUUG
apparent Kd [1]: 106 nM
apparent Kd [2]: 71.5 nM

GGUGCGUUUGUGAGGAUAUGCUGGUCCUUGGAUCUGCAGAAGGCACAUGAGGAUCACCCAUGUGGUGUCGUACC
apparent Kd [1]: 293 nM
apparent Kd [2]: 36.5 nM

ACAGCGGAGGCAGGAUAUCGCACAUGAGGAUCACCCAUGUGGUUAUUUACGGGUUGGUGGUCACGCGAGAAGGGCCAACCAUAA
apparent Kd [1]: 59 nM
apparent Kd [2]: 31.7 nM

GGUACUCAAAGAGUACUUGGUCGAACAUGAGGAUCACCCAUGUAGGAUAUGCGAAGCAAGAAGUAGCAGAAGGGCGUGUGCAGC
apparent Kd [1]: 12.8 nM
apparent Kd [2]: 11.6 nM

CUCAAGUGAGGAUAUAUACUUCCAUCAUUUGAGAUAGAAGUAUAGAAGGCACAUGAGGAUCACCCAUGUAUAAC
apparent Kd [1]: 136 nM
apparent Kd [2]: 39.7 nM
